The subject of one series is Plasmodium falciparum. Description: Antimalarial activity against Plasmodium falciparum 3D7A infected in human RBC after 48 hrs by [3H]-hypoxanthine incorporation assay. The class given is functional.
The target of the next series is serum albumin (Homo sapiens, UniProt P02768). As to the kind of experiment: Binding affinity to human serum albumin by HPLC method. The class given is ADME. The note with it: read-out: PB (converted).
Series [1] can be described thus: Oral bioavailability in CD1 mouse at 10.757 mg/kg administered via gavage by LC-MS/MS method. Format: ADME, organism-based. The note with it: in vivo. In outline:
(§1)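 Specific pathogen-free female CD1 (Hsd:ICR) mice, 8 to 10 weeks old. Each compound was given as an intravenous dose and an oral dose at the levels listed. Parameters reported: Vd, clearance, t1/2, Cmax, Tmax, AUC0-t, AUC∞ and %F.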

The nature of series [2]: AUC (infinity) in CD1 mouse at 10.757 mg/kg administered via oral gavage by LC-MS/MS method. The class given is ADME, organism-based. The arrangement: dose 10.757 mg/kg, route oral, time infinity. The note with it: in vivo, 10.76 mg/kg. In outline: as §1
A short description of series [3]: Tmax in CD1 mouse at 10.757 mg/kg administered via oral gavage by LC-MS/MS method. The class given is ADME, organism-based. The note with it: in vivo. In outline: (§2)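 Specific pathogen-free female CD1 (Hsd:ICR) mice, 8–10 weeks old, housed in the institutional animal facility. Each compound was given intravenously at a low dose and orally at a higher dose. Vd, clearance, t1/2, Cmax, Tmax, AUC0-t, AUC∞ and %F were derived from plasma exposure after each route.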

The nature of series [4]: Half life in CD1 mouse at 0.17 mg/kg, iv as bolus dose by LC-MS/MS method. Format: ADME, organism-based. Conditions: in vivo. In outline: as §1
Series [5] is described as follows: AUC (0 to t) in CD1 mouse at 10.757 mg/kg administered via oral gavage by LC-MS/MS method. Format: ADME, organism-based. The note with it: in vivo. In outline:
as §1

Series [6] in a line: Volume of distribution in CD1 mouse at 0.17 mg/kg, iv as bolus dose by LC-MS/MS method. The class given is ADME, organism-based. Conditions: in vivo. In outline: as §2
Series [7] is described as follows: Clearance in CD1 mouse at 0.17 mg/kg, iv as bolus dose by LC-MS/MS method. The class given is ADME, organism-based. Conditions: in vivo. In outline: as §1
Series [8] can be described thus: Cmax in CD1 mouse at 10.757 mg/kg administered via oral gavage by LC-MS/MS method. The arrangement: dose 10.757 mg/kg, route oral. The note with it: in vivo, 10.76 mg/kg. The class given is ADME, organism-based. In outline: as §1
In a further series the test system is Plasmodium yoelii. As to the kind of experiment: Schizontocidal activity against Plasmodium yoelii infected in CD1 mouse administered via oral gavage as qd for 4 days starting 1 hr post infection by YOYO-1 dye-based flow cytometric method. The class given is functional. In outline: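 Blood schizontocidal activity was tested in a modified 4-day suppressive test in mice infected with P. yoelii. Four oral doses were given by gavage over four days.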
Background: In flow cytometry, cells or beads pass a laser one at a time.

Structures are written as SMILES.

Chain of serum albumin (P02768 whole entry): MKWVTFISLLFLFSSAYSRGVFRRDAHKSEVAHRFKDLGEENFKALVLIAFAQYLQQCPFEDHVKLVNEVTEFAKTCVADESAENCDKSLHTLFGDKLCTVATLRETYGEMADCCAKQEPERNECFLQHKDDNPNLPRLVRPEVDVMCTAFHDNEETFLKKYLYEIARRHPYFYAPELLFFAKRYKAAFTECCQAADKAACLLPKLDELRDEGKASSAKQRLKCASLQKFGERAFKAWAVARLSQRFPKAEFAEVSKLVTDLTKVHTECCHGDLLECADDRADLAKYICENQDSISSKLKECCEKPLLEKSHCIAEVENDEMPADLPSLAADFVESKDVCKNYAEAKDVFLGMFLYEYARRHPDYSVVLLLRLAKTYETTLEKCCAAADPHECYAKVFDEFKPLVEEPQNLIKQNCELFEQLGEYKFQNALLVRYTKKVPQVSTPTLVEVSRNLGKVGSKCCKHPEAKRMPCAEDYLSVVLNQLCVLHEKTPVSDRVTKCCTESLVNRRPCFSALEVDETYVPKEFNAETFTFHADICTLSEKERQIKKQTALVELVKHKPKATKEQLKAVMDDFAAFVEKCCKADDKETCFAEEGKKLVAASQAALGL

Compound `Cc1[nH]c(C)c(-c2ccc(-c3ccccc3OC(F)(F)F)nc2)c(=O)c1Cl` displayed an IC50 in the series on Plasmodium falciparum of 35 nM.
For `Cc1[nH]c(C)c(-c2ccc(OCc3cccc(C(F)(F)F)c3)nc2)c(=O)c1Cl`, the IC50 in the series with Plasmodium falciparum was 5 nM.
For the compound `Cc1[nH]c(C)c(-c2ccc(-c3ccc(C(F)(F)F)cc3C(F)(F)F)nc2)c(=O)c1Br`, the IC50 in the series on Plasmodium falciparum is 6 nM.
Take `Cc1[nH]c(C)c(-c2ccc(OCc3ccc(OC(F)(F)F)cc3)nc2)c(=O)c1Br`: the fraction unbound at serum albumin was 0.03. In addition, half-maximal inhibition in the series on Plasmodium falciparum (IC50) was put at 19 nM.
Regarding `Cc1[nH]c(C)c(-c2ccc(OCc3cc(C(F)(F)F)cc(C(F)(F)F)c3)nc2)c(=O)c1Cl`, in the series on Plasmodium falciparum, inhibition was half-maximal at 29 nM (IC50).
In the series with Plasmodium falciparum, `Cc1[nH]c(C)c(-c2ccc(-c3ccc(S(C)(=O)=O)cc3)nc2)c(=O)c1Br` registered an IC50 of 288 nM.
With `Cc1[nH]c(C)c(-c2ccc(-c3cccc(Cl)c3)nc2)c(=O)c1Cl`, the half-inhibitory concentration (IC50) with Plasmodium falciparum came out at 116 nM.
The same measure, in the same setting: then `Cc1[nH]c(C)c(-c2ccc(CCc3cccc(C(F)(F)F)c3)nc2)c(=O)c1Cl`, with 7 nM.
The compound `Cc1[nH]c(C)c(-c2ccc(-c3ccc(OC(F)(F)F)cc3)nc2)c(=O)c1Cl` yielded a bioavailability in [1] of 54.9%. In [2], this compound had a total exposure AUC(0-inf) of 187 µg·h/mL. In [3], the Tmax amounted to 10 h. This compound also gave a half-life in series [4] of 18.7 h. The compound further yielded an AUC(0-t) in [5] of 167 µg·h/mL. In series [6], this compound displayed a Vd of 0.85 L/kg. On serum albumin, the fraction unbound is 0.04. For the same compound, the clearance in series [7] came out at 0.53 mL/min/kg. This compound registered an IC50 in the series on Plasmodium falciparum of 20 nM. Further, the Cmax in [8] is 2290 ng/mL. For the same compound, in the series with Plasmodium yoelii, the 50% effect level (ED50) was put at a dose of 0.15 mg/kg.
For the compound `Cc1[nH]c(CO)c(-c2ccc(-c3ccc(C(F)(F)F)cc3F)nc2)c(=O)c1Cl`, the fraction unbound at serum albumin is 0.06. In the series on Plasmodium falciparum, the IC50 stood at 5 nM. The ED50 in the series on Plasmodium yoelii is 0.2 mg/kg.
With `Cc1[nH]c(C)c(-c2ccc(-c3cccc(CO)c3)nc2)c(=O)c1Br`, half-maximal inhibition in the series with Plasmodium falciparum (IC50) required 324 nM.
`Cc1[nH]c(C)c(-c2ccc(-c3ccc(Cl)cc3)nc2)c(=O)c1Br` came in with an IC50 with Plasmodium falciparum of 110 nM.
In the series on Plasmodium falciparum, `Cc1[nH]c(C)c(-c2ccc(OCc3cc(F)cc(F)c3)nc2)c(=O)c1Cl` yielded an IC50 of 80 nM.
The compound `Cc1[nH]c(C)c(-c2ccc(-c3ccc(C#N)cc3)nc2)c(=O)c1Br` showed an IC50 with Plasmodium falciparum of 329 nM.
On to `Cc1[nH]c(CO)c(Cl)c(=O)c1-c1ccc(Oc2ccc(OC(F)(F)F)cc2)cc1`, for which it took 133 nM to reach half-maximal inhibition in the series on Plasmodium falciparum (IC50).
`Cc1[nH]c(C)c(-c2ccc(OCc3ccc(F)cc3)nc2)c(=O)c1Cl` gave an IC50 in the series with Plasmodium falciparum of 33 nM.
On the same count and under the same terms, the same measure for `Cc1[nH]c(CO)c(-c2ccc(Oc3ccc(OC(F)(F)F)cc3)cc2)c(=O)c1Cl`: 5 nM; for `Cc1[nH]c(C)c(-c2ccc(OCc3ccc(C(F)(F)F)cc3)nc2)c(=O)c1Br`: 2 nM.
With `Cc1[nH]c(C)c(-c2ccc(-c3ccccc3F)nc2)c(=O)c1Br`, half-maximal inhibition in the series on Plasmodium falciparum (IC50) required 64 nM.
Take `Cc1[nH]c(C)c(-c2ccc(OCc3cc(F)cc(F)c3)nc2)c(=O)c1Br`: inhibition in the series on Plasmodium falciparum was half-maximal at 40 nM (IC50).
For `Cc1[nH]c(C)c(-c2ccc(OCc3ccccc3C(F)(F)F)nc2)c(=O)c1Cl`, in the series with Plasmodium falciparum, 10 nM corresponded to half-maximal inhibition (IC50).

Broadly, the IC50 is the concentration needed to halve the response being measured. By bioavailability is commonly meant dose-corrected exposure relative to a reference, in per cent. Read a low bioavailability as little systemic uptake. One may read the AUC(0-inf) as total exposure, with the tail of the curve extrapolated. A lower AUC(0-inf) goes with low exposure. The Tmax is the time from dosing to the highest level. As a reminder, the half-life is the time needed for the level to fall by half in the phase considered. In general, AUC(0-t) refers to the area under the concentration-time curve up to a stated or last time point. Read a high AUC(0-t) as more exposure. A word on the Vd: it is the apparent volume that relates the amount in the body to the concentration in plasma or blood. Usually clearance stands for a measure of how efficiently the substance is removed, as volume per time. Read a low clearance as a low capacity for elimination. Broadly, the Cmax is the peak of the concentration-time curve. What is called ED50 is the dose at which the effect has come halfway, by size or by number of responders. Lower therefore signals an effect at a small dose.

Values taken from ChEMBL document CHEMBL4043297, “Synthesis and Structure-Activity Relationships of the Novel Antimalarials 5-Pyridinyl-4(1 H)-Pyridones” (J Med Chem, 2018).
